Results reported in ChEMBL document CHEMBL3259553 (J Med Chem, 2014).
Active and inactive are the calls of the source. No cut-off for these calls is given here.

Key:
[1] = Oral bioavailability in rat at 5 mg/kg; format: ADME, organism-based; conditions: in vivo
Method in brief: (§1)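 Rat pharmacokinetics after a 5 mg/kg dose given iv, or given orally as a suspension. Values are means with SD from N = 3 rats.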

Homo sapiens [2] = assay: Toxicity in healthy human with mildly elevated LDL-C level assessed as reversible reduction in free T4 level at 200 mg, po qd for 2 weeks; format: organism-based; design: scale not given: the % may be the effect or the level left; conditions: in vivo, 336 h
Method in brief: (§2)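 Healthy subjects with LDL-C >110 mg/dL received once daily oral doses for 2 weeks in a multiple ascending dose study. Free T3, free T4 and TSH were compared with placebo.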

[3] = Plasma concentration in thyroidectomized rat at 37.5 mg/kg, ip measured after 6 hrs; format: ADME, organism-based; design: dose 37.5 mg/kg, route intraperitoneal
Method in brief: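 Thyroidectomized rats were dosed intraperitoneally at 5, 20 or 37.5 mg/kg, with 4 rats per group. Vehicle was 4% DMSO, 15% PEG-400 and 81% of 30% HPBCD in phosphate buffer. Cardiac α-MHC hnRNA, in arbitrary units, and plasma concentration were measured 6 h after dosing. Comparators were untreated thyroidectomized rats and euthyroid rats.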

Mus musculus [4] = assay: Antidyslipidemic activity in diet-induced obese C57Bl/6J mouse model assessed as reduction in liver triglycerides at 0.3 to 10 mg/kg, po administered daily for 23 days; format: functional, organism-based
Method in brief: (§3)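 C57Bl/6J mice aged six weeks were fed a high fat diet for 34 weeks. Body weight and food intake were monitored. BMD and body composition were assessed on day 22, and laboratory assessments were made at study end.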

Cytochrome P450 3A5 = Cytochrome P450 3A5 (Homo sapiens, UniProt P20815); assay: Inhibition of CYP3A5 (unknown origin); format: ADME
Sequence of Cytochrome P450 3A5 (P20815 whole entry): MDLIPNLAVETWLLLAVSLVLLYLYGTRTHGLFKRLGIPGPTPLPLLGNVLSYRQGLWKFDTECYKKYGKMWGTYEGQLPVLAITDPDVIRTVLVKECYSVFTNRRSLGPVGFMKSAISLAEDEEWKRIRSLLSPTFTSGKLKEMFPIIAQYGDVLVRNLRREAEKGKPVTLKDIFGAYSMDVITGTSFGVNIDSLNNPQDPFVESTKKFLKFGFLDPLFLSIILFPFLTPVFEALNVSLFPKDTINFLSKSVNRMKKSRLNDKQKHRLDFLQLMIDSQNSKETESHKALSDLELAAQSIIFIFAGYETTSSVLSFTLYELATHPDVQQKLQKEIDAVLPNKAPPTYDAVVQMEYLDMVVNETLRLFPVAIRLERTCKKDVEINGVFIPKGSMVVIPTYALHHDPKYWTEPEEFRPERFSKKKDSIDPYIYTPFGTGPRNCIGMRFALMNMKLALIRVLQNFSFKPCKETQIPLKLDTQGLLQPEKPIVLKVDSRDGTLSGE

[5] = Intrinsic clearance in human hepatocytes assessed per million cells; format: ADME, cell-based, Hepatocyte; conditions: read-out: CLH
Oryctolagus cuniculus = organism: Oryctolagus cuniculus; assay: Toxicity in hypercholesterolemic rabbit model assessed as effect on TSH level; format: organism-based; conditions: in vivo
Homo sapiens [6] = assay: Toxicity in healthy human with mildly elevated LDL-C level assessed as effect on QT interval at 5 to 200 mg, po qd for 2 weeks by multiple ascending dose study; format: organism-based; conditions: in vivo, 336 h
Method in brief: (§4)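 Multiple ascending dose study after single ascending dose study. Healthy subjects with LDL-C >110 mg/dL received once daily oral doses of 5 to 200 mg for 2 weeks. Safety and tolerability were assessed, covering QT interval, heart rate, vital signs and liver enzymes.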

Rattus norvegicus = assay: Cmax in rat at 5 mg/kg, po; format: ADME, organism-based; design: dose 5 mg/kg, route oral; conditions: in vivo; method in brief: as §1
Homo sapiens [7] = assay: Toxicity in healthy human with mildly elevated LDL-C level assessed as effect on free T3 level at 100 to 200 mg, po qd for 2 weeks; format: organism-based; conditions: in vivo, 336 h; method in brief: as §2
Homo sapiens [8] = assay: Toxicity in healthy human with mildly elevated LDL-C level assessed as effect on effect on liver enzymes at 5 to 200 mg, po qd for 2 weeks by multiple ascending dose study; format: organism-based; conditions: in vivo, 336 h; method in brief: as §4
hERG (KCNH2) = hERG (KCNH2) (Homo sapiens, UniProt Q12809); assay: Inhibition of human ERG
Sequence of hERG (KCNH2) (Q12809 whole entry): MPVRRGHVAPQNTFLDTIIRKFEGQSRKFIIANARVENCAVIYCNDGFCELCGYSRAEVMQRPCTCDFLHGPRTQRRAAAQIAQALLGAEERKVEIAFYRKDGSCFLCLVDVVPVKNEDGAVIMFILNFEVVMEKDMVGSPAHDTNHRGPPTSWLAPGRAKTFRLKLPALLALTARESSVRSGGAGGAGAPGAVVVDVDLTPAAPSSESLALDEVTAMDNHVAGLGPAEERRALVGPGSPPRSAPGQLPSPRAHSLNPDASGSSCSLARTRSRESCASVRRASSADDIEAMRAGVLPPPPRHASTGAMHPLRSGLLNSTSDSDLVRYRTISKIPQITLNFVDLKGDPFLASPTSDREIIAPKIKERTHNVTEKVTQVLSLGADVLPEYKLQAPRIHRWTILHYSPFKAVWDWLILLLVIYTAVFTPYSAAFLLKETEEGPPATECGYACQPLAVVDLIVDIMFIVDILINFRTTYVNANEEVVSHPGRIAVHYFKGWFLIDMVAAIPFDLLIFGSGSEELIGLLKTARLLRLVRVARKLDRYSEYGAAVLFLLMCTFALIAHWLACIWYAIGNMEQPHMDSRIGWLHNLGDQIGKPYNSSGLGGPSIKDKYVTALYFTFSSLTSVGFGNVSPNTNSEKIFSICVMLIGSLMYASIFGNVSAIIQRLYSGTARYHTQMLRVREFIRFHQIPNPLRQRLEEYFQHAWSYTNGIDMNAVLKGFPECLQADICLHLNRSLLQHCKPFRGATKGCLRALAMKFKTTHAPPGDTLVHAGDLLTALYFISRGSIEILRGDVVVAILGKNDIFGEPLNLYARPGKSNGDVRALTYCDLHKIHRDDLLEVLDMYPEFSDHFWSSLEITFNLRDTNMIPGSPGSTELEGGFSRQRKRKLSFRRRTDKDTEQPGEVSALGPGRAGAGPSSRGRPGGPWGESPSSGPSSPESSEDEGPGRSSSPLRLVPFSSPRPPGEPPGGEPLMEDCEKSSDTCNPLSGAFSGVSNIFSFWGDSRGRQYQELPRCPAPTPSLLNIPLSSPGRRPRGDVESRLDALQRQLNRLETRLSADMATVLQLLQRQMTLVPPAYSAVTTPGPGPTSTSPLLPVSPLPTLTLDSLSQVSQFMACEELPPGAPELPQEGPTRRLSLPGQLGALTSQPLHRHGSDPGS
Method in brief: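 hERG channel blockade was expressed as an IC20.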

Mus musculus [9] = assay: Antidyslipidemic activity in diet-induced obese C57Bl/6J mouse model assessed as reduction in liver size at 0.3 to 10 mg/kg, po administered daily for 23 days; format: functional, organism-based; method in brief: as §3
Mus musculus [10] = assay: Toxicity in diet-induced obese C57Bl/6J mouse model assessed as effect on kidney size at 0.3 to 10 mg/kg, po administered daily for 23 days; format: organism-based; design: dose 0.3-10 mg/kg, route oral; conditions: in vivo; method in brief: as §3
[11] = AUC in rat at 5 mg/kg, iv; format: ADME, organism-based; design: dose 5 mg/kg, route intravenous; conditions: plasma

CC(C)c1cc(Oc2c(Cl)cc(-n3nc(C#N)c(=O)[nH]c3=O)cc2Cl)n[nH]c1=O [RESMETIROM]
bioavailability [1]: 45%
Activity (Homo sapiens [2]): 20%
concentration at 6 h [3]: 94 µM
Activity (Mus musculus [4]): Active
IC50 (Cytochrome P450 3A5): > 50 µM
hepatocyte CLint [5]: 1.04 µL/min/1e6 cells
Activity (Oryctolagus cuniculus): Non-toxic
Activity (Homo sapiens [6]): Non-toxic
Cmax (Rattus norvegicus): 1710 ng/mL
Activity (Homo sapiens [7]): Non-toxic
Activity (Homo sapiens [8]): Non-toxic
IC20 (hERG (KCNH2)): 30 µM
Activity (Mus musculus [9]): Active
Activity (Mus musculus [10]): Non-toxic
AUC [11]: 38100 ng·h/mL
